Screens from PubChem.
Statin myotox sup – suppressors of simvastatin-induced myotoxicity in C2C12 myotubes | actives 0.78% (n = 330,000) | ATP luminescence, 48 h; scaled: DMSO 0, geranylgeraniol control 100 | rescue of ATP level, % at 7.49 µM;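 active = mean ATP rescue above about 67%, or every replicate alone reaching that limit, limit read from the data, passing the limit was not always enough; inconclusive = no clear call, values can overlap the other calls; inactive = mean under the limit and some replicate under it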;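 also: myotubes were challenged with 10 µM simvastatin during compound exposure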
DENV2 CPE – inhibitors of DENV2 cytopathic effect. actives 1.7% (n = 350,000). AID 651640. CPE inhibition, % at 9.99 µM. DENV2-infected cells, cytopathic effect rescue, plate reader; in the data active = CPE inhibition above about 20%, passing the limit was not always enough; inconclusive = no clear call, values can overlap the other calls; tested in BHK-21 cells;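 also: 0% = median of neutral control wells and 100% = median of positive control wells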
E-selectin induc – E-selectin induction on HUVECs; P16581; HUVEC E-selectin immunofluorescence imaging; normalized: neutral wells 0, TNF-alpha wells 100; activation, % at 7.58 µM; actives 0.37% (n = 260,000); AID 686992;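 active = mean E-selectin-positive cell signal at least 10% of the positive control, reached in at least 60% of replicates, without over 20% cell loss; inconclusive = no rule given, readout overlaps actives, possibly toxicity-flagged; inactive = the rest, including those meeting only one limit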
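Read-out: % PE-positive cells | Test system: HUVEC | Doses: One compound dose added by pin transfer | Buffer or medium: EGM-2 over gelatin coat | Signal: Immunofluorescence imaging | Benchmarks: TNF-alpha, DMSO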
FGF22 binding – FGF22 (human) thermal shift binding | Q9HCT0 | recombinant FGF22 thermal shift, SYPRO orange fluorescence; percent of sucrose octasulfate shift, DMSO zero | activity (Tm shift, normalised), % at 9.99 µM | actives 1.5% (n = 340,000) | AID 651658;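 active = mean Tm shift, scaled 0 neutral to 100 positive control, at about 1.3% or above, every replicate too, limit read from the data; inconclusive = no clear call, values can overlap the other calls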
Target sequence (Q9HCT0 whole entry, looked up): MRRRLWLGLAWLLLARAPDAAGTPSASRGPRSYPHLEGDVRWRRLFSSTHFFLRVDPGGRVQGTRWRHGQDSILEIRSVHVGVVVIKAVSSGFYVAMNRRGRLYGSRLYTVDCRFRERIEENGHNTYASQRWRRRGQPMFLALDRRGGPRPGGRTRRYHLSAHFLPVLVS
Xi reactivation – X-chromosome reactivation activator | XiGFP mouse fibroblasts, % GFP-positive cells imaging, 3 d; cells co-treated with 5-aza-dC sensitizer; scaled so ellipticine positive control = 100% | activation, % at 7.58 µM | actives 0.055% (n = 360,000);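 active = mean normalized replicate activation at least 10% and every replicate at or above 10%; inconclusive = only one of the two criteria met; inactive = mean below 10% and not all replicates reach 10%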;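 also: 0% = median of on-plate neutral control wells and 100% = ellipticine 6 µM median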
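System: XiGFP fibroblasts, SV40-immortalized. Medium: DMEM plus 5-aza-dC sensitizer. Doses: single point. Timing: 3 d treatment, 15 min room-temperature fixation. Control set: ellipticine 6 µM.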
PglD inh – blocks C. jejuni PglD acetyltransferase activity. purified PglD enzyme, DTNB colorimetric CoA detection. inhibition, % at 12.5 µM. actives 0.098% (n = 360,000); in the data active = inhibition above about 16%, passing the limit was not always enough; inconclusive = no clear call, values can overlap the other calls
* marks the source's active call; other numbers are inactive results; ? = inconclusive; . = no result shown. An excerpt weighted towards active compounds, which were near 3.3% of everything screened.

SMILES	Statin myotox sup	DENV2 CPE	E-selectin induc	FGF22 binding	Xi reactivation	PglD inh
COc1cccc(S(=O)(=O)N2CC3(CN[C@@H](CO)c4[nH]c5cc(OC)ccc5c43)C2)c1	.	15	0	0	0	.
COc1cccc(C(=O)N2C[C@H]3[C@@H](c4ccccc42)[C@@H](CO)N3C(=O)c2cccc(F)c2)c1	2	-9	0	0	0	-8
COc1cccc(COC(=O)CSCC(=O)Nc2cccc(C)c2)c1OC	-9	0	0	0	0	2
Nc1c(C(=O)NCc2ccco2)nnn1CC(=O)Nc1ccccc1	97*	.	.	.	.	0
CN1CCN(C(=O)C[C@H]2C=C[C@@H](NC(=O)c3ccc4c(c3)OCO4)[C@@H](CO)O2)CC1	.	12	0	.	0	.
CO[C@H]1CN(C)C(=O)c2cc(NC(=O)Nc3ccccc3)ccc2OC[C@H](C)N(C(C)=O)C[C@H]1C	7	66*	0	0	0	1
Cc1c(N(C)C)c(=O)n(-c2ccccc2)n1C	-18	51*	.	0	.	-4
CCn1cc(/C=C(\NC(=O)c2cc(OC)c(OC)c(OC)c2)C(=O)NCCN2CCOCC2)c2ccccc21	4	2	0	0	0	.
C[C@@H]1CN([C@@H](C)CO)C(=O)Cc2cc(NC(=O)CCCCCC(=O)Nc3ccccc3N)ccc2O[C@H]1CN(C)C(=O)Nc1ccc2c(c1)OCO2	.	-4	5	0	1	.
O=C1CNC[C@H]2[C@@H](c3ccc(-c4ccccc4F)cc3)[C@H](CO)N12	.	3	0	.	0	.
Cc1ccc(C)c(/C=N/NC(=S)NCCc2ccccc2)c1	133*	.	.	.	.	2
CCOC(=O)[C@H]1[C@H]2COc3ccccc3[C@@H]2N2C(=O)[C@@H](CO)NC(=O)[C@@]12C	5	29*	0	0	0	-3
CCC(C)[C@H](NC(=O)Nc1ccc(C(C)=O)cc1)C(=O)OC (stereo not given in full)	93*	.	.	.	.	-2
CCC(C)C1NC(=S)N(C2CCCCC2)C1=O (stereo not given)	-1	.	.	.	.	5
COc1ccc(S(=O)(=O)N(C)C[C@H]2OCCCC[C@H](C)Oc3ccc(NC(=O)Nc4cccc5ccccc45)cc3C(=O)N([C@H](C)CO)C[C@H]2C)cc1	.	0	9	1.7*	0	4
COCC(=O)N1CCC2(CC1)CN(C(=O)NC1CCCC1)[C@@H](CO)c1c2c2ccc(OC)cc2n1C	.	20	21	0	0	.
CCCC(O)C#Cc1cnc2c(c1)C(=O)N([C@H](C)CO)C[C@H](C)[C@H](CN(C)C(=O)NC(C)C)O2 (stereo not given in full)	-7	11	0	0	-2	2
O=C(CCNc1n[nH]c(=O)[nH]c1=O)N/N=C/c1ccc(C(F)(F)F)cc1	.	3	.	43*	0	.
O=S(=O)(Nc1cccc(S(=O)(=O)N2CCCC2)c1)c1cccs1	.	7	116*	43*	0	.
Cc1cc(C)c2sc(NC(=O)c3ccc(N4C(=O)CCC4=O)cc3)nc2c1	.	?	0	0	10	.
CCCn1c(=O)c(C(=O)NNS(=O)(=O)c2ccc(C)cc2)c(O)c2ccccc21	-2	35*	.	0	0	.
CNC(=O)C[C@@H]1CC[C@H]2[C@@H](COc3ccc(NC(=O)Nc4c(C)noc4C)cc3C(=O)N2C)O1	1	0	0	0	0	1
CC(C)(C)C(=O)N1N=C(c2ccc(NS(C)(=O)=O)cc2)CC1c1cccs1 (stereo not given)	.	-1	.	43*	0	.
COc1ccc(-c2cc(C#N)nc(NN)n2)cc1	.	47*	0	0	0	4
Cc1noc(C)c1NC(=O)N[C@@H]1CC[C@H](CC(=O)Nc2ccccc2)O[C@@H]1CO	-4	-3	0	0	0	3
SMILES	Statin myotox sup	DENV2 CPE	E-selectin induc	FGF22 binding	Xi reactivation	PglD inh
C[C@H]1CN([C@@H](C)CO)S(=O)(=O)c2ccc(C3=CCCC3)cc2O[C@@H]1CN(C)S(=O)(=O)c1ccc(F)cc1	3	69*	0	0	0	10
CCOC(=O)N1CCN(Cc2c(NC(=O)c3ccco3)sc(C)c2C)CC1	2	?	-1	44*	0	.
C/C(=N/NS(=O)(=O)c1cccc([N+](=O)[O-])c1)c1ccncc1	10	-3	28*	0	0	0
CC(Oc1ccccc1)C(=O)N1CCCc2ccccc21 (stereo not given)	15	.	-1	.	.	0
c1ccc(COc2ccc(-c3cc4nc(NCc5ccc6c(c5)OCO6)ccn4n3)cc2)cc1	17	-13	0	0	0	-2
O=C(NCc1ccccc1F)C1CC(=O)N(Cc2ccco2)C1 (stereo not given)	4	-4	0	44*	0	2
O=c1cc(-c2ccccc2)oc2ccccc12	20	4	.	0	.	-3
CC(C)COC(=O)OCN1C(=O)CN(CCN2CC(=O)N(COC(=O)OCC(C)C)C(=O)C2)CC1=O	5	-4	0	0	0	-4
CC(C)c1c(C#N)c(N)nc(SCC(=O)c2cc3ccccc3oc2=O)c1C#N	.	.	.	.	.	-2
C[C@@H]1CN([C@H](C)CO)S(=O)(=O)c2ccc(C#CCN(C)C)cc2O[C@H]1CN(C)C(=O)C1CC1	9	.	-1	.	0	.
COc1ccc(C(=O)C2CCCN(C(=O)c3cccnc3OC)C2)cc1F (stereo not given)	0	12	.	44*	0	-3
Cc1noc(C)c1S(=O)(=O)N(C)C[C@@H]1OCCCC[C@H](C)Oc2ccc(NS(=O)(=O)c3cn(C)cn3)cc2C(=O)N([C@H](C)CO)C[C@@H]1C	.	2	0	0	0	4
CC(C)(C)[S@@](=O)N1Cc2cc(C(=O)N3CCCCC3)nc(-c3cccc(-c4ccc(C#N)cc4)c3)c2[C@H]1CCO	-10	?	0	0	0	1
Cc1ccc2nsnc2c1NC(=O)c1ccc([N+](=O)[O-])cc1	.	-5	.	43*	0	.
O=C(c1cccc(F)c1)N1C[C@@H]2[C@H](c3ccccc31)[C@H](CO)N2C(=O)c1ccc(F)cc1	-11	6	0	0	1	0
Cn1nc(C(=O)Nc2ccc(S(=O)(=O)N3CCCCC3)cc2)ccc1=O	96*	.	.	.	.	6
